Results as given in publication PMC11375963 (RSC Advances, 2024).

Key:
[1] = Cytotoxicity; assay type: cell-based; settings: mouse, BV2 microglial cells
Outline: (§1)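 Mouse BV2 microglia in DMEM with 10% FBS and 1% penicillin–streptomycin, 37 °C, 5% CO2. Seeded at 2 × 10^4 cells/well for 24 h, then exposed to test compound (0, 5, 10, 20, 40, 80 μM) for 24 h. MTT at 500 μg mL−1 for 3 h, formazan dissolved in DMSO, A570. Mean ± SD (n = 3); one-way ANOVA with Dunnett versus vehicle.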

[2] = system: TNF-α; assay: TNF-α release; assay type: cell-based; settings: LPS-induced BV2 cells, pretreatment, concentration-dependent manner (Fig. 4 and 5)
[3] = system: IL-6; assay: IL-6 release; assay type: cell-based; settings: LPS-induced BV2 cells, pretreatment, concentration-dependent manner (Fig. 4 and 5)
[4] = system: MCP-1; assay: MCP-1 release; assay type: cell-based; settings: LPS-induced BV2 cells, pretreatment, concentration-dependent manner (Fig. 4 and 5)
[5] = system: NF-κB (p65); assay: Western blot of LPS-induced NF-κB; assay type: cell-based; settings: pretreated 1 hour with the highest safety dose, LPS for 1 hour (Fig. 6)
Outline: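 BV2 cells (2 × 10^6 per 6 cm dish) got the highest non-cytotoxic test-compound concentration for 1 h, then LPS for 1 h. Lysates were centrifuged (4 °C, 12 000 rpm, 10 min), Bradford-quantified, 40 μg run on 10% SDS–PAGE and semi-dry blotted to nitrocellulose. P-p65, p65 (1:1000) and β-actin (1:2000) were detected by HRP anti-rabbit and ECL, then densitometry; one-way ANOVA/Bonferroni versus LPS.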

[6] = system: BV2 microglial cells; assay: Cytotoxicity; assay type: cell-based; settings: 24 hours, MTT, mean ± SD (n = 3)
Outline: as §1

[7] = system: LPS-induced RAW264.7 cells; settings: cited from earlier work

| Compound | viability at 24 h, 5 µM [1] | viability at 24 h, 10 µM [1] | viability at 24 h, 20 µM [1] | viability at 24 h, 40 µM [1] | viability at 24 h, 80 µM [1] | Effect on release of TNF-α [2] | Effect on release of IL-6 [3] | Effect on release of MCP-1 [4] | Effect on LPS-induced NF-κB (p65) phosphorylation (P-p65-NF-κB/p65-NF-κB ratio) [5] | Percentage viability (%) ([6]; 5 μM) | Percentage viability (%) ([6]; 10 μM) | Percentage viability (%) ([6]; 20 μM) | Percentage viability (%) ([6]; 40 μM) | Percentage viability (%) ([6]; 80 μM) | Anti-inflammatory activity [7] |
| --- | --- | --- | --- | --- | --- | --- | --- | --- | --- | --- | --- | --- | --- | --- | --- |
| COC1=CC(=O)c2c(ccc3cc(OC)c(OC)c(OC)c23)C1=O [Compound 1, 2,5,6,7-tetramethoxy-1,4-phenanthrenequinone] | 101 ± 3.33% | 101.5 ± 0.67% | 105 ± 7.09% | 102 ± 8.6% | 73.7 ± 18.5% | significantly reduced | significantly reduced | significantly reduced |  |  |  |  |  |  |  |
| COC1=CC(=O)c2ccc3cc(OC)c(OC)c(OC)c3c2C1=O [Compound 3, 3,5,6,7-tetramethoxy-1,4-phenanthrenequinone] | 99.9 ± 1.96% | 95.6 ± 7.44% | 94.9 ± 3.76% | 88.8 ± 6.76% | 55.1 ± 26.4% | significantly reduced | significantly reduced | significantly reduced | significantly suppressed |  |  |  |  |  |  |
| COc1ccc2c(c1O)CCc1cc(O)cc(OC)c1-2 [Compound 4, 9,10-dihydro-2,5-dimethoxy-1,7-phenanthrenediol] | 102 ± 3.53% | 99.3 ± 5.77% | 101 ± 2.3% | 95.3 ± 3.88% | 49.1 ± 24.6% |  |  |  |  |  |  |  |  |  |  |
| O=Cc1ccc(O)cc1 [Compound 5, p-hydroxybenzaldehyde] | 105 ± 1.81% | 104 ± 7.68% | 101 ± 7.37% | 101 ± 14.9% | 94.5 ± 21.6% |  |  |  |  |  |  |  |  |  |  |
| COc1cc(O)cc2c1-c1c(O)cccc1CC2 [Compound 7, hircinol] | 105 ± 4.37% | 108 ± 3.16% | 112 ± 2.51% | 111 ± 1.88% | 104 ± 9.12% |  |  |  |  |  |  |  |  |  |  |
| COc1cc2c(ccc3cc(OC)c(O)c(OC)c32)cc1O [Compound 8, 3,7-dihydroxy-2,4,6-trimethoxyphenanthrene] | 106.3 ± 0.36% | 100 ± 6.16% | 108.2 ± 0.53% | 113 ± 1.57% | 94.4 ± 21.2% |  |  |  |  |  |  |  |  |  |  |
| COc1cc2ccc3cccc(O)c3c2c(OC)c1O [Compound 9, bulbophyllanthrin] | 102 ± 2.99% | 101 ± 4.09% | 105 ± 3.47% | 105 ± 5.59% | 112 ± 5.8% |  |  |  |  |  |  |  |  |  |  |
| O=C(O)c1ccc(O)cc1 [Compound 10, p-hydroxybenzoic acid] | 101 ± 2.85% | 96.6 ± 1.58% | 104 ± 7.79% | 95.8 ± 4.1% | 85.1 ± 9.87% |  |  |  |  |  |  |  |  |  |  |
| COc1cc(C(=O)O)ccc1O [Compound 11, vanillic acid] | 102.9 ± 0.86% | 99.7 ± 1.55% | 98.77 ± 0.86% | 94.8 ± 2.82% | 86.4 ± 4.09% |  |  |  |  |  |  |  |  |  |  |
| COc1cc(O)c(Cc2ccc(O)cc2)c2c1-c1ccc(O)cc1CC2 [Compound 14, 1-(4-hydroxylbenzyl)-4-methoxy 9,10-dihydrophenanthrene 2,7-diol] | 108 ± 3.2% | 97.9 ± 8.91% | 91.9 ± 1.47% | 65.9 ± 4.08% | 26.7 ± 14.7% | significantly reduced | significantly reduced | significantly reduced |  |  |  |  |  |  |  |
| O=C(O)c1ccc(CO)cc1 [Compound 15, 4-hydroxymethyl benzoic acid] | 103 ± 1.97% | 105 ± 3.91% | 111 ± 2.26% | 108 ± 2.12% | 104 ± 3.05% |  |  |  |  |  |  |  |  |  |  |
| COc1cc(/C=C/C(=O)NCCc2ccc(O)cc2)ccc1O [Compound 17, N-trans-feruloyl tyramine] | 107 ± 6.44% | 97.3 ± 7.01% | 101 ± 8.73% | 101 ± 5.33% | 84.9 ± 5.53% |  |  |  |  |  |  |  |  |  |  |
| coelonin [Compound 6] |  |  |  |  |  | significantly reduced | significantly reduced | significantly reduced |  | 106.33 ± 4.65% | 108.08 ± 5.54% | 105.55 ± 7.76% | 76.69 ± 2.86 % | 44.78 ± 13.23 % | anti-inflammatory activity |
